In ChEMBL document CHEMBL4808225, “Discovery and Characterization of Selective and Ligand-Efficient DYRK Inhibitors” (J Med Chem, 2021):
In brackets after ≈: the same amount, converted by molar mass.

Assays:
[1] = target: T1, Dual specificity tyrosine-phosphorylation-regulated kinase 1A (Homo sapiens, UniProt Q13627); experiment: Displacement of Kinase tracer 236 from biotinylated DYRK1A (unknown origin) expressed in Escherichia coli BL21 (DE3) incubated for 1.5 hrs by TR-FRET assay
[2] = Thermodynamic solubility of the compound at pH 6.8; assay type: physicochemical; details: buffer, read-out: Therm_solubility
Summary of the method: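 Thermodynamic solubility measured at pH 6.8 in a single experiment, reported in […].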

[3] = Metabolic stability in human liver microsomes; assay type: ADME, Microsome; details: read-out: Stabilty
[4] = Metabolic stability in rat liver microsomes; assay type: ADME, Microsome; details: read-out: Stabilty
[5] = target: Cyclin-dependent kinase 2 (Homo sapiens) (UniProt P24941); experiment: Inhibition of wild-type human full length CDK2 (M1 to L298 residues) expressed in bacterial expression system assessed as remaining activity at 1 uM by Kinomescan method relative to control
Summary of the method: (§1)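 KINOMEscan competition binding panel run with inhibitor at 1 μM; read-out is remaining kinase activity (percent of control).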

[6] = target: T2, Dual specificity tyrosine-phosphorylation-regulated kinase 2 (Homo sapiens) (UniProt Q92630); experiment: Inhibition of wild-type human full length DYRK2 (M1 to S528 residues) expressed in mammalian expression system assessed as remaining activity at 1 uM by Kinomescan method relative to control; summary of the method: as §1
T2 sequence (whole entry): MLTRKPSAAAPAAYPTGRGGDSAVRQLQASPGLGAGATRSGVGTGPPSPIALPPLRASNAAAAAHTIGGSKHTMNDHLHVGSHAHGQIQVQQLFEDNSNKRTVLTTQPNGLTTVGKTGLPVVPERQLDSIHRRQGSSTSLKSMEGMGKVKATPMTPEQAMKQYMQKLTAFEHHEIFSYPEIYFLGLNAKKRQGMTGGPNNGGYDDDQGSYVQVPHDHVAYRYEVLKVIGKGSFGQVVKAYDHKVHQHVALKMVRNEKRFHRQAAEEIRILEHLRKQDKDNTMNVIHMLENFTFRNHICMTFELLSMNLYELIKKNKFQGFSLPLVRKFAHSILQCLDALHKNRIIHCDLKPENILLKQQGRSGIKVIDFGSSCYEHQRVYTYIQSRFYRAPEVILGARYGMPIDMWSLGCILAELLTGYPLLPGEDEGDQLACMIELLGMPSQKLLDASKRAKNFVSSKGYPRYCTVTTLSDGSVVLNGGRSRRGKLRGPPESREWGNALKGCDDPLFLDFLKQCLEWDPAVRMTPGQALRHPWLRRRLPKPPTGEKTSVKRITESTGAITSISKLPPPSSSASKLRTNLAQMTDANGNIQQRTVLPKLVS

[7] = target: Dual specificity protein kinase CLK3 (Homo sapiens) (UniProt P49761); experiment: Inhibition of wild-type human full length CLK3 (M1 to R490 residues) expressed in bacterial expression system assessed as remaining activity at 1 uM by Kinomescan method relative to control; summary of the method: as §1
Chain of Dual specificity protein kinase CLK3 (Homo sapiens) (P49761 whole entry, looked up, the tested form may be a part): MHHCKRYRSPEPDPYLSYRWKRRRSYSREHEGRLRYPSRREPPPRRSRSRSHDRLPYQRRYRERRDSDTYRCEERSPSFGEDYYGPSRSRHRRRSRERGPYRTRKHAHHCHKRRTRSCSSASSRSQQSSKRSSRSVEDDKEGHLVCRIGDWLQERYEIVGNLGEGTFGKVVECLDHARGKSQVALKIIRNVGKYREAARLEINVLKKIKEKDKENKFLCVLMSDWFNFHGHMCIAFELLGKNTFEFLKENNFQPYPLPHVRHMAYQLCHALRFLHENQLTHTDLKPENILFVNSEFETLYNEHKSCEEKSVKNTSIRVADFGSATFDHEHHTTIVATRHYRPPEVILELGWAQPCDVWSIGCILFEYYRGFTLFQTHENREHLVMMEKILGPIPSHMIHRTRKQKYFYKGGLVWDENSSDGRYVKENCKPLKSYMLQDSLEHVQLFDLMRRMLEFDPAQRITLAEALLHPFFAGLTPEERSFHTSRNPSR

[8] = target: Dual specificity protein kinase CLK2 (Homo sapiens) (UniProt P49760); experiment: Inhibition of wild-type human partial length CLK2 (D144 to R498 residues) expressed in bacterial expression system assessed as remaining activity at 1 uM by Kinomescan method relative to control; summary of the method: as §1
Chain of Dual specificity protein kinase CLK2 (Homo sapiens) (P49760 whole entry, looked up, the tested form may be a part): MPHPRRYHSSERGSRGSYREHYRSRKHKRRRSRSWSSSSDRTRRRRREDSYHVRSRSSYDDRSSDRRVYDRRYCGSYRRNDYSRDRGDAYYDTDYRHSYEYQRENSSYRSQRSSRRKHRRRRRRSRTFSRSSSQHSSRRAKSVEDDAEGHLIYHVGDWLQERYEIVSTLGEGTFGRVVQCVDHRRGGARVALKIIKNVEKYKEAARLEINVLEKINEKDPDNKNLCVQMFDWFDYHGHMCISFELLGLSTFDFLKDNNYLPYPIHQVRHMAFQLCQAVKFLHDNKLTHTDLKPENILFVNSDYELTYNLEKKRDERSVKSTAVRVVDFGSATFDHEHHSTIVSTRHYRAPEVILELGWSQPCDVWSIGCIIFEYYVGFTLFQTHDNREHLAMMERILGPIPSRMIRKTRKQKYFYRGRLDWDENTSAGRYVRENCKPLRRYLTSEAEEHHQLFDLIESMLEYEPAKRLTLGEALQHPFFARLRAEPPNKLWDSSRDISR

[9] = target: Dual specificity tyrosine-phosphorylation-regulated kinase 1B (Homo sapiens) (UniProt Q9Y463); experiment: Inhibition of wild-type human full length DYRK1B (M1 to S629 residues) expressed in bacterial expression system assessed as remaining activity at 1 uM by Kinomescan method relative to control; summary of the method: as §1
Chain of Dual specificity tyrosine-phosphorylation-regulated kinase 1B (Homo sapiens) (Q9Y463 whole entry, looked up, the tested form may be a part): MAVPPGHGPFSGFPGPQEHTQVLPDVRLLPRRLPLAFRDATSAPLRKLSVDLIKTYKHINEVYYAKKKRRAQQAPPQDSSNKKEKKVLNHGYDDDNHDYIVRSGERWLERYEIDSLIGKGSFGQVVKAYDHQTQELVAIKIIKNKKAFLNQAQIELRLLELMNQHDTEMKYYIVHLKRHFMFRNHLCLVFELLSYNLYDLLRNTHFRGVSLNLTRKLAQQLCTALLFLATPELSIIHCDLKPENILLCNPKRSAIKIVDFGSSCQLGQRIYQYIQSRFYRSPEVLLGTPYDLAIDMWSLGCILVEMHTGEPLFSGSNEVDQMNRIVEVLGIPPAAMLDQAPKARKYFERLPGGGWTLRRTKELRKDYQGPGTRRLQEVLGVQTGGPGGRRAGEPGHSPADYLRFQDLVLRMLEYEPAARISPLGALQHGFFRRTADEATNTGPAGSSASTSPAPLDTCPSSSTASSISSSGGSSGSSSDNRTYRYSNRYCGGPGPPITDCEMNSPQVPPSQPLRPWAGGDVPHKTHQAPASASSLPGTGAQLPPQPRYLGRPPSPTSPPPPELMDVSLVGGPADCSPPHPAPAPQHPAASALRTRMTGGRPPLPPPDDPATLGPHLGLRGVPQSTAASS

[10] = target: Dual specificity protein kinase CLK1 (Homo sapiens, UniProt P49759); experiment: Inhibition of wild-type human full length CLK1 (M1 to I484 residues) expressed in bacterial expression system assessed as remaining activity at 1 uM by Kinomescan method relative to control; summary of the method: as §1
Chain of Dual specificity protein kinase CLK1 (P49759 whole entry, looked up, the tested form may be a part): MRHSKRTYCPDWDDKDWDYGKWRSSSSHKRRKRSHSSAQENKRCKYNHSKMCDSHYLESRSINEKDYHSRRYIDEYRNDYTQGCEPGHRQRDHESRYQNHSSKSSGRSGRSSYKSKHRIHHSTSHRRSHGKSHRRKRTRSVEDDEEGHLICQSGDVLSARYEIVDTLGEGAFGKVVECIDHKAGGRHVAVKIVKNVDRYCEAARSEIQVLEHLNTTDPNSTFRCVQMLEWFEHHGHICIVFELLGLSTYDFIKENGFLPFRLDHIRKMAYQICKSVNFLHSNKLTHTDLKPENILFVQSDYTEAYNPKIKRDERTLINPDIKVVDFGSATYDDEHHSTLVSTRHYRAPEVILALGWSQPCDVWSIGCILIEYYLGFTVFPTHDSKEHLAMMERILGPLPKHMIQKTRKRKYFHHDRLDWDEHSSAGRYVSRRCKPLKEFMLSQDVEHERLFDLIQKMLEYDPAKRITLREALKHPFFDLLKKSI

[11] = target: Glycogen synthase kinase-3 beta (Homo sapiens) (UniProt P49841); experiment: Inhibition of wild-type human full length GSK3B (M1 to T433 residues) expressed in mammalian expression system assessed as remaining activity at 1 uM by Kinomescan method relative to control; summary of the method: as §1
Chain of Glycogen synthase kinase-3 beta (Homo sapiens) (P49841 whole entry, looked up, the tested form may be a part): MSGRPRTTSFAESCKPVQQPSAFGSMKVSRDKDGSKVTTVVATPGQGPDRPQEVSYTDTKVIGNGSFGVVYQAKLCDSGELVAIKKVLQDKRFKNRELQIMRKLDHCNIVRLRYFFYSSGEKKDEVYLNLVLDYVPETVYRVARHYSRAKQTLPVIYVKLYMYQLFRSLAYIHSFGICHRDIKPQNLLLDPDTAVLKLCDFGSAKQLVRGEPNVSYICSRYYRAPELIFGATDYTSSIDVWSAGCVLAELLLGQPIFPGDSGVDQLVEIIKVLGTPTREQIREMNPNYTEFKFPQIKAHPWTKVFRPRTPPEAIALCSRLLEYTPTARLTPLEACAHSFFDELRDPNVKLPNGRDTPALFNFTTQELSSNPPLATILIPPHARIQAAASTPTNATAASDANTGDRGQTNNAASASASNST

[12] = target: T1, Dual specificity tyrosine-phosphorylation-regulated kinase 1A; experiment: Binding affinity to biotinylated DYRK1A (unknown origin) expressed in Escherichia coli BL21 (DE3) assessed as dissociation constant measured up to 5 min by SPR method

In the case of `CN(C)c1nc2c(c(-c3cnn4ncccc34)n1)COC2`, the IC50 [1] is reported as 7410 nM.
In the case of `COCCCN(C)c1nccc(-c2cnn3ncccc23)n1`, the IC50 [1] is reported as 219 nM.
`CN(c1ccccc1)c1nccc(-c2cnn3ncccc23)n1` showed a solubility thermodynamic [2] of 50 µg/mL (≈ 165 µM), a microsomal CLint [3] of 450 µL/min/mg and a microsomal CLint [4] of 340 µL/min/mg.
Work on `CN(C)c1cc(-c2cnn3ncccc23)ccn1` yielded an IC50 [1] of 676 nM.
Work on `c1cnn2ncc(-c3ccnc(N4CCC5(CCOC5)C4)n3)c2c1` (stereo unspecified) yielded an IC50 [1] of 269 nM.
In the case of `CN(C)c1nccc(-c2cnn3ccccc23)n1`, the IC50 [1] is reported as 891 nM.
With `CC(C)c1cc(-c2cnn3ncccc23)nc(N(C)C)n1` the IC50 [1] was 19100 nM.
Molecule `COc1ccnn2ncc(-c3ccnc(N(C)C)n3)c12` has an Activity [5] of 100%, an Activity [6] of 24% and an Activity [7] of 83%. It also gave a solubility thermodynamic [2] of 70 µg/mL (≈ 259 µM), a microsomal CLint [3] of 89 µL/min/mg and an Activity [8] of 12%. The microsomal CLint [4] was 77 µL/min/mg, the IC50 [1] was 138 nM and the Activity [9] was 0.7%. The Activity [10] was 7.8% and the Activity [11] was 100%.
`CC1(F)CN(c2nccc(-c3cnn4ncccc34)n2)C1` showed an IC50 [1] of 372 nM.
Work on `Cc1cnn2ncc(-c3ccnc(N(C)C)n3)c2c1` yielded an Activity [5] of 89%, an Activity [6] of 25% and an Activity [7] of 76%. The solubility thermodynamic [2] was 10 µg/mL (≈ 39.3 µM), the microsomal CLint [3] was 160 µL/min/mg and the Activity [8] was 13%. The microsomal CLint [4] was 164 µL/min/mg, the IC50 [1] was 115 nM and the Activity [9] was 1.6%. It also gave an Activity [10] of 15% and an Activity [11] of 100%.
Molecule `FC1CCN(c2nccc(-c3cnn4ncccc34)n2)C1` (single isomer, unassigned) has an Activity [5] of 95%, an Activity [6] of 39% and an Activity [7] of 96%. For the same molecule, the solubility thermodynamic [2] was 40 µg/mL (≈ 141 µM), the microsomal CLint [3] was 296 µL/min/mg and the Activity [8] was 62%. The microsomal CLint [4] was 130 µL/min/mg, the IC50 [1] was 66.1 nM and the Activity [9] was 34%. For the same molecule, the Activity [10] was 48% and the Activity [11] was 98%.
`CN(C)c1cccc(-c2cnn3ncccc23)n1` showed an IC50 [1] of 912 nM.
`COc1ccc2c(-c3ccnc(N(C)C)n3)cnn2n1` showed an IC50 [1] of 2630 nM.
For `CN(C)c1nccc(-c2ccc(=O)n(C)c2)n1`, the IC50 [1] was 7940 nM.
Work on `COc1cnc(N(C)C)nc1-c1cnn2ncccc12` yielded an IC50 [1] of 1170 nM.
Work on `Cc1nn2ncccc2c1-c1ccnc(N(C)C)n1` yielded an IC50 [1] of 30900 nM.
`c1cnn2ncc(-c3ccnc(N4CC5CCCC5C4)n3)c2c1` (stereo unspecified) showed an IC50 [1] of 1230 nM.
With `F[C@H]1CCN(c2nccc(-c3cnn4ncccc34)n2)C1` the IC50 [1] was 186 nM.
In the case of `C[C@H]1CCN(c2nccc(-c3cnn4ncccc34)n2)C1`, the Activity [5] is reported as 100%, the Activity [6] is reported as 15% and the Activity [7] is reported as 88%. The solubility thermodynamic [2] was 20 µg/mL (≈ 71.3 µM), the microsomal CLint [3] was 378 µL/min/mg and the Activity [8] was 16%. For the same molecule, the microsomal CLint [4] was 448 µL/min/mg, the IC50 [1] was 115 nM and the Activity [9] was 7.2%. The Activity [10] was 17% and the Activity [11] was 77%.
`CN(C)c1ncnc(-c2cnn3ncccc23)n1` gave a solubility thermodynamic [2] of 50 µg/mL (≈ 207 µM), a microsomal CLint [3] of 93.6 µL/min/mg and a microsomal CLint [4] of 105 µL/min/mg. The Kd [12] was 153 nM and the IC50 [1] was 182 nM.
Molecule `Nc1nccc(-c2cnn3ncccc23)n1` has a Kd [12] of 134 nM and an IC50 [1] of 525 nM.
`CN(C)c1nccc(-c2cnc3cccnn23)n1` gave an IC50 [1] of 55000 nM.
For `CN(C)c1nccc(-c2cn(C)c3cnccc23)n1`, the IC50 [1] was 977 nM.
For `CC(C)N(c1nccc(-c2cnn3ncccc23)n1)C1CC1`, the IC50 [1] was 1200 nM.
Work on `Cc1ccnn2ncc(-c3ccnc(N(C)C)n3)c12` yielded an IC50 [1] of 724 nM.
For `c1cnn2ncc(-c3ccnc(N4CC5(COC5)C4)n3)c2c1`, the IC50 [1] was 513 nM.
`CN(C)c1nccc(-c2cnc3ccccn23)n1` gave an IC50 [1] of 692 nM.
`CN(C)c1ncc(Br)c(-c2cnn3ncccc23)n1` gave an IC50 [1] of 1580 nM.
`NC1CCN(c2nccc(-c3cnn4ncccc34)n2)C1` (single isomer, unassigned) showed an Activity [5] of 86%, an Activity [6] of 28% and an Activity [7] of 89%. It also gave a solubility thermodynamic [2] of 4370 µg/mL (≈ 15500 µM), a microsomal CLint [3] of 40 µL/min/mg and an Activity [8] of 51%. The microsomal CLint [4] was 66 µL/min/mg, the Activity [9] was 10% and the Activity [10] was 47%. The Activity [11] was 100%.
For `CN(C)c1nccc(-c2c[nH]c3cnccc23)n1`, the IC50 [1] was 1020 nM.
